Hits are enriched below; roughly 1.3% of the tested compounds scored in any of these assays.
Arr AP2 block: blocks beta-arrestin peptide binding to AP2 adaptin | 340,000 compounds, 0.31% hits | FITC-arrestin peptide / GST-AP2 beads, flow cytometry; AP2 beta2 appendage carries R879A mutation | AID 504490 | inhibition, % at 10 µM;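 active = inhibition above a set limit, near 3 SD of compounds lacking own fluorescence, cut at about 54% in these data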;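 note: plate controls were DMSO wells for no effect and 5 µM unlabelled arrestin peptide for full effect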
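test system = AP2 appendage R879A on GSH beads | buffer or medium = PBS plus Tween 20 (0.05%) and BSA (0.1%) | incubation = 12 min plus 1 h, RT | detection = bead flow cytometry, FITC channel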
PLCb3 inh: inhibitors of human phospholipase C beta3; inhibition, % at 12.2 µM; Purified PLC-beta3, fluorogenic substrate, fluorescence; 370,000 compounds, 0.18% hits; Q01970; AID 720704; in the data active = inhibition above about 11%;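 note: 0% = median of compound wells on plate and 100% = full blocker control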
PLCg1 inh: blocks human PLC-gamma1 enzyme activity | inhibition, % at 12.2 µM | purified PLC-gamma1, fluorogenic substrate, fluorescence | P19174 | AID 720700 | 370,000 compounds, 0.84% hits; in the data active = inhibition above about 9.5%
NTR1 agonist: agonists of human neurotensin receptor NTR1; P30989; NTR1-U2OS beta-arrestin-GFP spot imaging, agonist mode; activation, % at 20 µM; 330,000 compounds, 0.17% hits;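 active = activation at or above 40% of the spot to cytoplasm intensity ratio, with at least 20 cells analyzed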;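 note: 0% = DMSO without peptide and 100% = 100 nM NTR1 peptide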
Arr AP2 CP1: blocks beta-arrestin peptide binding to human AP2; shares compounds with Arr AP2 block; GST-AP2 beads, FITC arrestin peptide binding, flow cytometry; GST-fused beta2-adaptin appendage, R879A mutant; inhibition, % at 10 µM; 1,300 compounds, 2% hits;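 active = inhibition above a set limit, roughly 3 SD of non-fluorescent compound noise, cut at about 38% in these data; inactive = inhibition at or below that limit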;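 note: loss of bead fluorescence from 50 nM FITC arrestin peptide bound to appendage; 0% = negative control wells and 100% = excess unlabelled arrestin peptide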
GST GSH counter: disrupts GST binding to glutathione beads, arrestin-AP2 artifact. shares compounds with Arr AP2 block. GST-fluorescein binding to GSH beads, fluorescence, counter-screen. inhibition, % at 10 µM. 1,300 compounds, 2% hits;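 active = inhibition above 50%, about 3 SD of the inhibition seen with non-fluorescent compounds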;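 note: fluorescein maleimide labelled GST captured on 4 micron glutathione beads; higher means more loss of bead fluorescence from quenching or blocked binding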
Numbers without * were called inactive.

`COc1ccc(-c2nn(-c3ccccc3)cc2C(=O)N(C)C)cc1` gave Arr AP2 block 60*, PLCb3 inh -5, PLCg1 inh 1, NTR1 agonist -1, Arr AP2 CP1 -8 and GST GSH counter -7.
Cc1ccc(C(=O)N/C(=C\c2ccco2)C(=O)NCCN2CCOCC2)cc1C was read as Arr AP2 block 56*, PLCb3 inh -11, PLCg1 inh -6, NTR1 agonist -1, Arr AP2 CP1 -5 and GST GSH counter 1.
For C=CCCC1CN(Cc2ccc(OC)cc2)S(=O)(=O)c2c(NCc3cc(OC)c(OC)c(OC)c3)cccc2O1 (stereo not drawn) the results were PLCb3 inh -3 and PLCg1 inh -1.
O=C(Nc1ccc(Br)cc1)Nc1cnccn1 was read as Arr AP2 block 15, PLCb3 inh -5, PLCg1 inh -1, NTR1 agonist 0 and Arr AP2 CP1 -5.
For O=C(CCNC(=O)c1ccc(Cl)cc1)NCCC1=CCCCC1 the results were Arr AP2 block 64*, PLCb3 inh 2, PLCg1 inh 8, NTR1 agonist 0, Arr AP2 CP1 -10 and GST GSH counter -4.
Screening CCN(c1cccc(C)c1)S(=O)(=O)c1ccc2c(c1)CCN2C(C)=O returned Arr AP2 block 0, PLCb3 inh 0, PLCg1 inh 3 and NTR1 agonist 3.
`CCn1ccnc1CNC(=O)C1CCC(=O)N(Cc2ccccc2F)C1` (stereo not drawn) gave Arr AP2 block 54*, PLCb3 inh -10, PLCg1 inh 0, NTR1 agonist 0, Arr AP2 CP1 -9 and GST GSH counter 3.
Screening Clc1ccc(-c2csc(N/N=C/c3ccc4c(c3)OCO4)n2)cc1 returned Arr AP2 block 79*, PLCb3 inh -6, PLCg1 inh -6, NTR1 agonist 1, Arr AP2 CP1 -2 and GST GSH counter 1.
For Cc1nc2ccc(NC(=O)c3ccc4ccccc4n3)cc2s1 the results were Arr AP2 block 65*, PLCb3 inh -1, PLCg1 inh 2, NTR1 agonist 4, Arr AP2 CP1 -7 and GST GSH counter -2.
Screening CC1(C(=O)N2CCC(Oc3cccnc3)CC2)CC1 returned PLCb3 inh 3 and PLCg1 inh 5.
`COc1ccc(NS(=O)(=O)c2cccc(C(=O)NCC(c3ccco3)N3CCCCC3)c2)cc1` (stereo not drawn) gave Arr AP2 block 59*, PLCb3 inh -5, PLCg1 inh -2, NTR1 agonist -1, Arr AP2 CP1 27 and GST GSH counter -4.
Screening CCN(CC)c1ccc(C(=C2C=CC(=[N+](CC)CC)C=C2)c2ccccc2)cc1 returned Arr AP2 block 14, PLCb3 inh 3 and PLCg1 inh 2.
For O=C(/C=C/c1cccs1)Nc1cccnc1 the results were Arr AP2 block 56*, PLCb3 inh 6, PLCg1 inh 7, NTR1 agonist -1, Arr AP2 CP1 2 and GST GSH counter 0.
For C/C(=N\NC(=O)c1ccccc1OCCOc1ccccc1)c1ccccc1F the results were Arr AP2 block 76*, PLCb3 inh 3, PLCg1 inh -1, NTR1 agonist 15, Arr AP2 CP1 -17 and GST GSH counter -1.
Screening C[C@@H](C(=O)Nc1ccc2c(c1)OCCO2)n1c(=O)[nH]c2ccccc2c1=O returned Arr AP2 block -9, PLCb3 inh -9, PLCg1 inh -1, NTR1 agonist 0, Arr AP2 CP1 6 and GST GSH counter -1.
For Cc1ccn2c(=O)c(C(=O)NCCCN3CCCC3=O)c(O)nc2c1 the results were Arr AP2 block 12, PLCb3 inh -143, PLCg1 inh -96 and NTR1 agonist 1.
Screening Cc1nc2ccc(NC(=O)c3ccccc3)cc2s1 returned Arr AP2 block -4, PLCb3 inh -10, PLCg1 inh -3 and NTR1 agonist 0.
`COc1ccc(-c2nnc(SCc3ccccc3F)o2)cc1OC` gave Arr AP2 block 84*, PLCb3 inh 7, PLCg1 inh 8, NTR1 agonist 2 and Arr AP2 CP1 22.
For CC1CC(C)CN(c2oc(-c3ccccc3Cl)nc2C#N)C1 (stereo not drawn) the results were Arr AP2 block 118*, PLCb3 inh 2, PLCg1 inh 1, NTR1 agonist 1, Arr AP2 CP1 14 and GST GSH counter -1.
Cc1ccc(CN2CCCCC(NC(=O)c3c(F)cccc3F)C2=O)cc1 (stereo not drawn) was read as PLCb3 inh -1 and PLCg1 inh 0.
For COC(=O)c1c(NC(=O)CSc2ncnc3c2cnn3-c2ccccc2Cl)sc2c1CCCC2 the results were Arr AP2 block -5, PLCb3 inh 4, PLCg1 inh -1 and NTR1 agonist 2.
Cc1ccc(NC(=O)Cn2ncn3c(cc4ccccc43)c2=O)cc1F was read as Arr AP2 block 66*, PLCb3 inh -14, PLCg1 inh 0, NTR1 agonist 2, Arr AP2 CP1 0 and GST GSH counter -4.
Screening COc1ccc(-c2cc(C(F)F)n3ncc(C(=O)Nc4cc(C)on4)c3n2)cc1 returned Arr AP2 block 104*, PLCb3 inh -38, PLCg1 inh -35, NTR1 agonist 2, Arr AP2 CP1 -6 and GST GSH counter 22.
`C=CCn1c(C)nnc1SCC(=O)Nc1ccc2c(c1)OCCO2` gave Arr AP2 block 36, PLCb3 inh 0, PLCg1 inh -3 and NTR1 agonist -1.
`c1ccc(-c2c[nH]c3cccc(C4CCCCC4)c23)cc1` gave PLCb3 inh -6 and PLCg1 inh -4.
For COCc1cccc(-c2cc(C(=O)OC)c3n(c2=O)CCC3)c1 the results were PLCb3 inh -2 and PLCg1 inh -1.
Screening CN(CC(=O)NCCCN1CCOCC1)S(=O)(=O)c1cc(Cl)ccc1Cl returned Arr AP2 block 64*, PLCb3 inh -1, PLCg1 inh 8, NTR1 agonist 0, Arr AP2 CP1 9 and GST GSH counter -2.
`COc1cccc(-n2c(-c3ccco3)nc3nc4ccccc4nc32)c1` gave Arr AP2 block 75*, PLCb3 inh -21, PLCg1 inh -16, NTR1 agonist 0, Arr AP2 CP1 65* and GST GSH counter 174*.
`CC(C)C[C@H]1COc2cc(N3CCN(Cc4ccccc4F)CC3)ccc2S(=O)(=O)N1` gave PLCb3 inh -4 and PLCg1 inh -1.
Screening Cc1ccc(C)c(NC(=O)COC(=O)c2cc3ccccc3oc2=O)c1 returned Arr AP2 block 66*, PLCb3 inh -11, PLCg1 inh -5, NTR1 agonist -1, Arr AP2 CP1 2 and GST GSH counter 5.
CCOC(=O)C(C)(C)n1nnc(-c2ccc([N+](=O)[O-])cc2)n1 was read as Arr AP2 block -5, PLCb3 inh 3, PLCg1 inh 3 and NTR1 agonist -1.
`Cc1ccc(CNC(=O)CCS(=O)(=O)c2ccc(C)cc2)cc1` gave Arr AP2 block 70*, PLCb3 inh -3, PLCg1 inh 2, NTR1 agonist 0, Arr AP2 CP1 -3 and GST GSH counter -5.
